# Results from ChEMBL document CHEMBL1129449 (J Med Chem, 1996).
# Assays:
# D(1A) dopamine receptor = D(1A) dopamine receptor (Rattus norvegicus, UniProt P18901); assay: Binding affinity at Dopamine receptor D1 in rat neostriatum by [3H]-SCH- 23390 displacement.; format: tissue-based, Striatum
# Method in brief: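 Tissue: sections of neostriatum from male Sprague–Dawley rats (250–300 g). Test substances dissolved in distilled water. Values are mean ± SEM of five to seven independent experiments, each run in triplicate.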
# D(2) dopamine receptor = D(2) dopamine receptor (Rattus norvegicus, UniProt P61169); assay: Binding affinity at Dopamine receptor D2 in rat neostriatum frozen sections by [3H]-spiperone displacement.
# Chain of D(2) dopamine receptor (P61169 whole entry): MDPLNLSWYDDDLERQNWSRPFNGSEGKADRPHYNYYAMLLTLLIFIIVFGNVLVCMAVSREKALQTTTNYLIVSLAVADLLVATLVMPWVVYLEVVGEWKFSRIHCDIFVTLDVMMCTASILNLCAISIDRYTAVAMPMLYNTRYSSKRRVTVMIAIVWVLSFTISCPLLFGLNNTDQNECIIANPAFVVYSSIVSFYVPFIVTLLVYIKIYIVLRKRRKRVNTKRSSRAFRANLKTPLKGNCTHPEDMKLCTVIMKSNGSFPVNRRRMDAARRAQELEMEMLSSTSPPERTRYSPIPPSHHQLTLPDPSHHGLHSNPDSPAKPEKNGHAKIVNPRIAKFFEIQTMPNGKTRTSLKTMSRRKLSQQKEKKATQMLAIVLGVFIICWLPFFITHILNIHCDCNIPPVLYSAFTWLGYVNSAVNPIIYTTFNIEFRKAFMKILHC
# Chain of D(1A) dopamine receptor (P18901 whole entry): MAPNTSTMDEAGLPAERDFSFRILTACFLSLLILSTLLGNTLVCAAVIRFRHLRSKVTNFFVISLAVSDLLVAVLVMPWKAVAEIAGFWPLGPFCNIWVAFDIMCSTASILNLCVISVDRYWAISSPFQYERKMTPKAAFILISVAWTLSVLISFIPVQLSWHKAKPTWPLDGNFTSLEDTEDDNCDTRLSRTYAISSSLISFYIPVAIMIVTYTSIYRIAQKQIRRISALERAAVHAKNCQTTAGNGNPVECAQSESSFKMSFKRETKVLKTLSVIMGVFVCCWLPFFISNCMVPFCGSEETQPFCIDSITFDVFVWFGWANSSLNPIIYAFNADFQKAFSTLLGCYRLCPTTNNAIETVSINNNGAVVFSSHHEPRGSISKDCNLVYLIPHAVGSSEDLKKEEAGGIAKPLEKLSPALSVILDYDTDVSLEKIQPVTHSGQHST
Structure (SMILES),Ki (D(1A) dopamine receptor),Ki (D(2) dopamine receptor)
C[C@@]1(c2ccccc2)c2cc(O)c(O)cc2C[C@@]1(C)N,5.5 nM,> 1000 nM
N[C@@H]1Cc2ccc(O)cc2[C@H]1c1ccccc1 (stereo in doubt; (+)-14a),2.5 nM,0.59 nM
N[C@@H]1Cc2cc(O)ccc2[C@H]1c1ccccc1 (stereo in doubt; (+)-14b),1.87 nM,> 1000 nM
CCCN(CCC)[C@@H]1Cc2ccc(O)cc2[C@H]1c1ccccc1 (stereo in doubt; (+)-15a),28.5 nM,51.5 nM
CCCN(CCC)[C@@H]1Cc2cc(O)ccc2[C@H]1c1ccccc1 (stereo in doubt; (+)-15b),1.4 nM,> 1000 nM
C=CCN(C)[C@@H]1Cc2ccc(O)cc2[C@H]1c1ccccc1 (stereo in doubt; (+)-16a),3 nM,37.5 nM
C=CCN(C)[C@@H]1Cc2cc(O)ccc2[C@H]1c1ccccc1 (stereo in doubt; (+)-16b),> 1000 nM,> 1000 nM
CCCN(C)[C@@H]1Cc2ccc(O)cc2[C@H]1c1ccccc1 (stereo in doubt; (+)-17a),0.9 nM,0.3 nM
CCCN(C)[C@@H]1Cc2cc(O)ccc2[C@H]1c1ccccc1 (stereo in doubt; (+)-17b),> 1000 nM,> 1000 nM
N[C@@H]1Cc2ccc(O)cc2[C@H]1c1ccccc1 (stereo in doubt; (-)-14a),34.5 nM,0.89 nM
N[C@@H]1Cc2cc(O)ccc2[C@H]1c1ccccc1 (stereo in doubt; (-)-14b),18.7 nM,> 1000 nM
CCCN(CCC)[C@@H]1Cc2ccc(O)cc2[C@H]1c1ccccc1 (stereo in doubt; (-)-15a),26.4 nM,0.84 nM
CCCN(CCC)[C@@H]1Cc2cc(O)ccc2[C@H]1c1ccccc1 (stereo in doubt; (-)-15b),1.76 nM,> 1000 nM
C=CCN(C)[C@@H]1Cc2ccc(O)cc2[C@H]1c1ccccc1 (stereo in doubt; (-)-16a),0.79 nM,0.43 nM
C=CCN(C)[C@@H]1Cc2cc(O)ccc2[C@H]1c1ccccc1 (stereo in doubt; (-)-16b),> 1000 nM,> 1000 nM
CCCN(C)[C@@H]1Cc2ccc(O)cc2[C@H]1c1ccccc1 (stereo in doubt; (-)-17a),0.88 nM,0.34 nM
CCCN(C)[C@@H]1Cc2cc(O)ccc2[C@H]1c1ccccc1 (stereo in doubt; (-)-17b),> 1000 nM,> 1000 nM
